PAFAH1B2 FP inh: PAFAH1B2 enzyme inhibitors, primary screen, biochemical, fluorescence polarization, human; Platelet-activating factor acetylhydrolase IB subunit alpha2 (Homo sapiens), P68402; recombinant PAFAH1B2, FP-rhodamine activity probe; inhibition, % at 3.39 µM; 340,000 tested, 1.2% active;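 active = inhibition above the mean of all tested compounds plus 3 SD, cut at about 24% in these data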
PAFAH2 FP inh: PAFAH2 enzyme inhibitors, primary screen, biochemical, fluorescence polarization, human; recombinant PAFAH2, FP-rhodamine activity probe; 340,000 tested, 0.99% active; AID 492956, 2010; inhibition, % at 3.39 µM;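 active = inhibition above the mean over all tested compounds plus 3 SD, cut at about 30% in these data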;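 note: inhibitors block probe labeling of enzyme so polarization drops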
PREPL inh: PREPL enzyme inhibitors, primary screen, biochemical, fluorescence polarization | Prolyl endopeptidase-like (Homo sapiens), Q4J6C6 | recombinant PREPL, fluorescence polarization activity-based probe | inhibition, % at 5.96 µM | 320,000 tested, 0.68% active; in the data active = inhibition above about 43%
Apaf1 inhib: inhibitors of human Apaf-1 apoptosome, primary screen, biochemical, DEVD-Rh110 fluorescence, uHTS. 330,000 tested, 0.71% active. AID 489030, 2010. Apoptotic protease-activating factor 1 (Homo sapiens), O14727. reconstituted apoptosome caspase-3 activity. inhibition, % at 20 µM; active = inhibition of at least 40% at 20 µM
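System: reconstituted apoptosome with Apaf-1, cytochrome c, caspase-9, procaspase-3, dATP; Signal: Rh110 fluorescence intensity; Schedule: 30 min compound preincubation, 50 min activation, room temperature; Reagent: cytochrome c trigger plus (Z-DEVD)2-Rh110 caspase-3 substrate.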
pPAFAH inh: pPAFAH enzyme inhibitors, primary screen, biochemical, fluorescence polarization, human; Platelet-activating factor acetylhydrolase (Homo sapiens), Q13093; recombinant pPAFAH, FP-rhodamine probe fluorescence polarization; inhibition, % at 3.39 µM; 330,000 tested, 1.5% active; AID 463082, 2010;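 active = inhibition above the mean inhibition across the screen plus 3 SD, cut at about 25% in these data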;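 note: inhibitors block binding of the rhodamine activity-based probe so polarization drops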
PAFAH1B3 inh: PAFAH1B3 enzyme inhibitors, primary screen, biochemical, fluorescence polarization, human. AID 492972, 2010. recombinant PAFAH1B3, FP-rhodamine probe. 340,000 tested, 0.28% active. inhibition, % at 3.39 µM. Platelet-activating factor acetylhydrolase IB subunit alpha1 (Homo sapiens), Q15102;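 active = inhibition above the screen-wide average of all tested compounds plus 3 SD, cut at about 25% in these data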
Large screens that a line does not name were inactive. An excerpt weighted towards active compounds, which were near 3.5% of everything screened.

COc1cc(/C=N/N=C2/C(=O)Nc3ccccc32)ccc1O	none
O=C(COC(=O)c1ccc([N+](=O)[O-])s1)NCc1ccc(F)cc1	PAFAH2 FP inh 53, pPAFAH inh 26, PAFAH1B3 inh 44
Cc1ccsc1C(=O)OCC(=O)Nc1nnc(-c2ccccc2)o1	none
COc1ccc(C(=O)CC(=O)Nc2ccc([N+](=O)[O-])cc2)cc1	pPAFAH inh 27
COc1cc(C2(c3ccc(O)c(OC)c3)C(=O)Nc3c(C)cc(Br)cc32)ccc1O	none
CCOC(=O)NC1(Nc2cccc(Cl)c2)Oc2ccccc2O1	pPAFAH inh 33 (no result: Apaf1 inhib)
CN(Cc1ccccc1)C(=O)C1CCN(S(=O)(=O)c2ccc3nc4c(c(C(=O)O)c3c2)CCCC4)CC1	none
COc1cc(C(C)=O)ccc1OCC(O)CN(CCO)Cc1ccccc1 (centres undefined)	pPAFAH inh 32
O=C(NCc1ccccc1)C12CC3CC(CC(Br)(C3)C1)C2	PAFAH1B2 FP inh 35
Cc1sc2ncn(/N=C/c3ccco3)c(=O)c2c1C	none
Nc1ccc(-n2nc3ccccc3n2)cc1	none
C=CCOc1c(Br)cc(/C=C2\SC(=Nc3ccccc3)NC2=O)cc1OC	none (no result: PREPL inh, pPAFAH inh)
Cc1ccc(-c2csc(/C(C#N)=C/Nc3ccc4c(c3)OCCO4)n2)cc1	none
CCC(C)c1ccc(C(C)NC(=S)NCc2ccc(F)cc2)cc1 (centres undefined)	PAFAH1B2 FP inh 24.4
O=C(N1CCCCC1)C1(c2ccccc2)CCCCC1	PAFAH1B2 FP inh 30
COc1ccc(NS(=O)(=O)c2ccc(C(=O)N(C)Cc3ccc(C)o3)cc2)cc1	pPAFAH inh 32
COc1ccc([C@@H]2[C@@H]3C(=O)N(C(C)(C)C)C(=O)[C@@H]3[C@]3(C)C(=O)N(c4cccc(Cl)c4)C(=O)N23)cc1	none
Cc1cnc(CN(C)Cc2nc(Cc3cccc(C(F)(F)F)c3)no2)[nH]1	none
COC(=O)C1=C(CS(=O)(=O)c2ccc(Cl)cc2)NC(=O)NC1c1ccc(O)cc1 (centres undefined)	none
COc1ccccc1NC(=O)CN1CCSc2ccccc21	none
O=S(=O)(c1ccccc1)c1cnn(-c2ccccc2)c1-c1ccc(F)cc1	PAFAH1B2 FP inh 28
Cc1noc(NS(=O)(=O)c2ccc(NC(=O)CSc3nc4ccccc4s3)cc2)c1C	PAFAH1B2 FP inh 28
Cc1noc(NS(=O)(=O)c2ccc(NC(=O)CCC3CCCCC3)cc2)c1C	PAFAH1B2 FP inh 28, pPAFAH inh 32
Cc1cccc(N2C(S)=C(C#N)C(=O)NC2c2cccs2)c1 (centres undefined)	PAFAH1B2 FP inh 29.9 (no result: Apaf1 inhib)
COc1cccc(N2CC(C(=O)Nc3ccc(C(=O)OC(C)C)cc3)CC2=O)c1 (centres undefined)	pPAFAH inh 25
O=C(COC(=O)c1cccc(S(=O)(=O)N2CCc3ccccc32)c1)Nc1ccc(Cl)cn1	none
CCc1ccccc1NC(=O)c1ccc(S(=O)(=O)NCC2CCCO2)cc1 (centres undefined)	none
OCc1nc2ccccc2n1CCCOc1ccc(Br)cc1	pPAFAH inh 31.1
CCOC(=O)N1CCN(C(=O)c2ccc(N(Cc3ccccc3)S(C)(=O)=O)cc2)CC1	none
COc1ccc(C2=CC3=C(Br)C(=O)C(C)(OC(=O)C4CCCC4)C(=O)C3=CO2)cc1 (centres undefined)	pPAFAH inh 25
COc1ccc(NC(=O)c2cccnn2)cc1	none
Cc1noc(C)c1COc1ccccc1C(=O)NC(C)CCc1ccccc1 (centres undefined)	none (no result: PREPL inh, Apaf1 inhib, pPAFAH inh)
CCN(c1nc(N)c(C(=O)N=C(N)N)nc1Cl)C(C)C	none
CS(=O)(=O)N1CCN(c2ccc(NC(=O)c3ccc(-c4ccc(Cl)cc4)o3)cc2)CC1	none
